Test results published in ChEMBL document CHEMBL3864121, “Development of ebsulfur analogues as potent antibacterials against methicillin-resistant Staphylococcus aureus” (Bioorg Med Chem, 2016).
In brackets after ≈: the same amount, converted by molar mass.

Experiments:
Staphylococcus aureus [1] = assay: Antibacterial activity against methicillin-resistant Staphylococcus aureus C2 measured after overnight incubation by broth double-dilution method; format: functional
Procedure, shortened: (§1)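 MIC by broth double-dilution in liquid Mueller-Hinton medium. Values are reported in µg/mL.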

Staphylococcus aureus [2] = assay: Antibacterial activity against methicillin-resistant Staphylococcus aureus S22 measured after overnight incubation by broth double-dilution method; format: functional; procedure, shortened: as §1
Staphylococcus aureus [3] = assay: Antibacterial activity against methicillin-resistant Staphylococcus aureus NRS4 measured after overnight incubation by broth double-dilution method; format: functional; procedure, shortened: as §1
Staphylococcus aureus [4] = assay: Antibacterial activity against methicillin-sensitive Staphylococcus aureus ATCC 25923 measured after overnight incubation by broth double-dilution method; format: functional; procedure, shortened: as §1
Staphylococcus aureus [5] = assay: Antibacterial activity against methicillin-resistant Staphylococcus aureus G6 measured after overnight incubation by broth double-dilution method; format: functional; procedure, shortened: as §1
Staphylococcus aureus [6] = assay: Antibacterial activity against methicillin-resistant Staphylococcus aureus S17 measured after overnight incubation by broth double-dilution method; format: functional; procedure, shortened: as §1
[7] = system: Staphylococcus epidermidis; assay: Antibacterial activity against Staphylococcus epidermidis ATCC 35984 measured after overnight incubation by broth double-dilution method; format: functional; conditions: RP62A
Procedure, shortened: (§2)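 MIC by broth double-dilution in Mueller-Hinton medium. Re-testing at the time-kill inoculum used 1×10^6 CFU/mL.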

Staphylococcus aureus [8] = assay: Antibacterial activity against methicillin-resistant Staphylococcus aureus USA200 measured after overnight incubation by broth double-dilution method; format: functional; procedure, shortened: as §1
Enterococcus faecium = assay: Antibacterial activity against Enterococcus faecium BM4105-RF measured after overnight incubation by broth double-dilution method; format: functional; procedure, shortened: as §1
Staphylococcus aureus [9] = assay: Antibacterial activity against methicillin-resistant Staphylococcus aureus NRS77 measured after overnight incubation by broth double-dilution method; format: functional; procedure, shortened: as §1
Staphylococcus aureus [10] = assay: Antibacterial activity against methicillin-resistant Staphylococcus aureus 2 measured after overnight incubation by broth double-dilution method; format: functional; procedure, shortened: as §1
Staphylococcus aureus [11] = assay: Antibacterial activity against methicillin-resistant Staphylococcus aureus USA100 measured after overnight incubation by broth double-dilution method; format: functional; procedure, shortened: as §1
Staphylococcus aureus [12] = assay: Antibacterial activity against methicillin-resistant Staphylococcus aureus G1 measured after overnight incubation by broth double-dilution method; format: functional; procedure, shortened: as §1
Enterococcus faecalis [13] = assay: Antibacterial activity against Enterococcus faecalis ATCC 29212 measured after overnight incubation by broth double-dilution method; format: functional; procedure, shortened: as §2
Listeria monocytogenes = assay: Antibacterial activity against Listeria monocytogenes ATCC 19115 measured after overnight incubation by broth double-dilution method; format: functional; procedure, shortened: as §2
Enterococcus = assay: Antibacterial activity against Vancomycin-resistant Enterococcus measured after overnight incubation by broth double-dilution method; format: functional; procedure, shortened: as §1
[14] = system: Mycolicibacterium smegmatis; assay: Antibacterial activity against Mycobacterium smegmatis MC2-155 measured after overnight incubation by broth double-dilution method; format: functional; conditions: str. MC2 155; procedure, shortened: as §1
Staphylococcus aureus [15] = assay: Antibacterial activity against methicillin-sensitive Staphylococcus aureus ATCC 6538 measured after overnight incubation by broth double-dilution method; format: functional; procedure, shortened: as §1
Staphylococcus aureus [16] = assay: Antibacterial activity against methicillin-resistant Staphylococcus aureus NRS51 measured after overnight incubation by broth double-dilution method; format: functional; procedure, shortened: as §1
Staphylococcus aureus [17] = assay: Antibacterial activity against methicillin-resistant Staphylococcus aureus S24 measured after overnight incubation by broth double-dilution method; format: functional; procedure, shortened: as §1
Staphylococcus aureus [18] = assay: Antibacterial activity against methicillin-resistant Staphylococcus aureus G12 measured after overnight incubation by broth double-dilution method; format: functional; procedure, shortened: as §1
Staphylococcus aureus [19] = assay: Antibacterial activity against methicillin-resistant Staphylococcus aureus G14 measured after overnight incubation by broth double-dilution method; format: functional; procedure, shortened: as §1
Staphylococcus aureus [20] = assay: Antibacterial activity against methicillin-resistant Staphylococcus aureus C16 measured after overnight incubation by broth double-dilution method; format: functional; procedure, shortened: as §1
Staphylococcus aureus [21] = assay: Antibacterial activity against methicillin-resistant Staphylococcus aureus ATCC 33591 measured after overnight incubation by broth double-dilution method; format: functional; procedure, shortened: as §1
[22] = Solubility of compound in Muller-Hinton medium; format: physicochemical
Staphylococcus aureus [23] = assay: Antibacterial activity against methicillin-resistant Staphylococcus aureus USA300 measured after overnight incubation by broth double-dilution method; format: functional; procedure, shortened: as §1
Staphylococcus aureus [24] = assay: Antibacterial activity against methicillin-resistant Staphylococcus aureus C7 measured after overnight incubation by broth double-dilution method; format: functional; procedure, shortened: as §1
Staphylococcus aureus [25] = assay: Antibacterial activity against methicillin-resistant Staphylococcus aureus 1 measured after overnight incubation by broth double-dilution method; format: functional; procedure, shortened: as §1
Staphylococcus aureus [26] = assay: Antibacterial activity against methicillin-resistant Staphylococcus aureus S14 measured after overnight incubation by broth double-dilution method; format: functional; procedure, shortened: as §1
Staphylococcus aureus [27] = assay: Antibacterial activity against methicillin-sensitive Staphylococcus aureus ATCC 29213 measured after overnight incubation by broth double-dilution method; format: functional; procedure, shortened: as §1
Staphylococcus aureus [28] = assay: Antibacterial activity against methicillin-resistant Staphylococcus aureus USA600 measured after overnight incubation by broth double-dilution method; format: functional; procedure, shortened: as §1
Staphylococcus aureus [29] = assay: Antibacterial activity against methicillin-resistant Staphylococcus aureus C1 measured after overnight incubation by broth double-dilution method; format: functional; procedure, shortened: as §1
Enterococcus faecalis [30] = assay: Antibacterial activity against Enterococcus faecalis ATCC 49533 measured after overnight incubation by broth double-dilution method; format: functional; procedure, shortened: as §2
Staphylococcus aureus [31] = assay: Antibacterial activity against methicillin-resistant Staphylococcus aureus BRS3 measured after overnight incubation by broth double-dilution method; format: functional; procedure, shortened: as §1
Staphylococcus aureus [32] = assay: Antibacterial activity against methicillin-resistant Staphylococcus aureus C19 measured after overnight incubation by broth double-dilution method; format: functional; procedure, shortened: as §1
Staphylococcus aureus [33] = assay: Antibacterial activity against methicillin-resistant Staphylococcus aureus C14 measured after overnight incubation by broth double-dilution method; format: functional; procedure, shortened: as §1
[34] = Cytotoxicity against HEK293 cells assessed as cell death up to 10 ug/ml measured after 24 hrs by resazurin dye-based fluorescence analysis relative to untreated control; format: toxicity; conditions: human, hek293, 24 h
[35] = system: Staphylococcus epidermidis; assay: Antibiofilm activity against Staphylococcus epidermidis ATCC 35984 assessed as reduction of biofilm at […] measured after 24 hrs by crystal violet staining based method relative to control; format: functional, RP62A; set-up: scale not given: the % may be the effect or the level left
Staphylococcus aureus [36] = assay: Antibiofilm activity against methicillin-sensitive Staphylococcus aureus ATCC 6538 assessed as reduction of biofilm at […] measured after 24 hrs by crystal violet staining based method relative to control; format: functional; set-up: scale not given: the % may be the effect or the level left
Staphylococcus aureus [37] = assay: Antibiofilm activity against methicillin-sensitive Staphylococcus aureus ATCC 6538 assessed as reduction of biofilm at 62..5 ug/ml measured after 24 hrs by crystal violet staining based method relative to control; format: functional; set-up: scale not given: the % may be the effect or the level left

Row | Structure (SMILES) | MIC (Staphylococcus aureus [1]) [µg/mL] | MIC (Staphylococcus aureus [2]) [µg/mL] | MIC (Staphylococcus aureus [3]) [µg/mL] | MIC (Staphylococcus aureus [4]) [µg/mL] | MIC (Staphylococcus aureus [5]) [µg/mL] | MIC (Staphylococcus aureus [6]) [µg/mL] | MIC [7] [µg/mL] | MIC (Staphylococcus aureus [8]) [µg/mL] | MIC (Enterococcus faecium) [µg/mL] | MIC (Staphylococcus aureus [9]) [µg/mL] | MIC (Staphylococcus aureus [10]) [µg/mL] | MIC (Staphylococcus aureus [11]) [µg/mL] | MIC (Staphylococcus aureus [12]) [µg/mL] | MIC (Enterococcus faecalis [13]) [µg/mL] | MIC (Listeria monocytogenes) [µg/mL] | MIC (Enterococcus) [µg/mL] | MIC [14] [µg/mL] | MIC (Staphylococcus aureus [15]) [µg/mL] | MIC (Staphylococcus aureus [16]) [µg/mL] | MIC (Staphylococcus aureus [17]) [µg/mL] | further results
1 | O=c1c2ccccc2sn1-c1ccccn1 | 7.8 (≈ 34.2 µM) | 7.8 (≈ 34.2 µM) | 15.6 (≈ 68.3 µM) | 7.8 (≈ 34.2 µM) | 7.8 (≈ 34.2 µM) | 7.8 (≈ 34.2 µM) | 3.9 (≈ 17.1 µM) | 7.8 (≈ 34.2 µM) | > 125 | 15.6 (≈ 68.3 µM) | 7.8 (≈ 34.2 µM) | 7.8 (≈ 34.2 µM) | 7.8 (≈ 34.2 µM) | > 125 | 7.8 (≈ 34.2 µM) | 7.8 (≈ 34.2 µM) | 7.8 (≈ 34.2 µM) | 7.8 (≈ 34.2 µM) | 7.8 (≈ 34.2 µM) | 7.8 (≈ 34.2 µM) | MIC (Staphylococcus aureus [18]): 7.8 µg/mL (≈ 34.2 µM); MIC (Staphylococcus aureus [19]): 7.8 µg/mL (≈ 34.2 µM); MIC (Staphylococcus aureus [20]): 7.8 µg/mL (≈ 34.2 µM); MIC (Staphylococcus aureus [21]): 3.9 µg/mL (≈ 17.1 µM); solubility [22]: Soluble; MIC (Staphylococcus aureus [23]): 7.8 µg/mL (≈ 34.2 µM); MIC (Staphylococcus aureus [24]): 7.8 µg/mL (≈ 34.2 µM); MIC (Staphylococcus aureus [25]): 15.6 µg/mL (≈ 68.3 µM); MIC (Staphylococcus aureus [26]): 2 µg/mL (≈ 8.76 µM); MIC (Staphylococcus aureus [27]): 7.8 µg/mL (≈ 34.2 µM); MIC (Staphylococcus aureus [28]): 15.6 µg/mL (≈ 68.3 µM); MIC (Staphylococcus aureus [29]): 3.9 µg/mL (≈ 17.1 µM); MIC (Enterococcus faecalis [30]): > 125 µg/mL; MIC (Staphylococcus aureus [31]): 15.6 µg/mL (≈ 68.3 µM); MIC (Staphylococcus aureus [32]): 7.8 µg/mL (≈ 34.2 µM); MIC (Staphylococcus aureus [33]): 7.8 µg/mL (≈ 34.2 µM)
2 | CC(C)c1ccc(-n2sc3ccccc3c2=O)cc1 | 0.5 (≈ 1.86 µM) | 0.5 (≈ 1.86 µM) | 2 (≈ 7.42 µM) | 2 (≈ 7.42 µM) | 0.5 (≈ 1.86 µM) | ≤ 0.25 | 0.25 (≈ 0.928 µM) | 1 (≈ 3.71 µM) | 15.6 (≈ 57.9 µM) | 1 (≈ 3.71 µM) | 1 (≈ 3.71 µM) | 0.5 (≈ 1.86 µM) | ≤ 0.25 | 15.6 (≈ 57.9 µM) | 0.5 (≈ 1.86 µM) | ≤ 0.25 | 0.5 (≈ 1.86 µM) | 2 (≈ 7.42 µM) | 0.5 (≈ 1.86 µM) | ≤ 0.25 | Activity [34]: > 20%; MIC (Staphylococcus aureus [18]): 1 µg/mL (≈ 3.71 µM); MIC (Staphylococcus aureus [19]): 1 µg/mL (≈ 3.71 µM); MIC (Staphylococcus aureus [20]): 1 µg/mL (≈ 3.71 µM); MIC (Staphylococcus aureus [21]): ≤ 0.25 µg/mL; Activity [35]: 50 - 60%; MIC (Staphylococcus aureus [23]): 2 µg/mL (≈ 7.42 µM); MIC (Staphylococcus aureus [24]): 0.5 µg/mL (≈ 1.86 µM); MIC (Staphylococcus aureus [25]): ≤ 0.25 µg/mL; MIC (Staphylococcus aureus [26]): ≤ 0.25 µg/mL; MIC (Staphylococcus aureus [27]): ≤ 0.25 µg/mL; MIC (Staphylococcus aureus [28]): 1 µg/mL (≈ 3.71 µM); MIC (Staphylococcus aureus [29]): ≤ 0.25 µg/mL; Activity (Staphylococcus aureus [36]): 50%; MIC (Enterococcus faecalis [30]): 62.5 µg/mL (≈ 232 µM); MIC (Staphylococcus aureus [31]): 2 µg/mL (≈ 7.42 µM); MIC (Staphylococcus aureus [32]): 0.5 µg/mL (≈ 1.86 µM); MIC (Staphylococcus aureus [33]): 1 µg/mL (≈ 3.71 µM)
3 | O=c1c2ccccc2sn1-c1ccc(F)cc1 | 3.9 (≈ 15.9 µM) | 2 (≈ 8.15 µM) | 3.9 (≈ 15.9 µM) | 2 (≈ 8.15 µM) | 3.9 (≈ 15.9 µM) | 3.9 (≈ 15.9 µM) | 2 (≈ 8.15 µM) | 3.9 (≈ 15.9 µM) | 31.3 (≈ 128 µM) | 3.9 (≈ 15.9 µM) | 2 (≈ 8.15 µM) | 2 (≈ 8.15 µM) | 2 (≈ 8.15 µM) | 62.5 (≈ 255 µM) | 2 (≈ 8.15 µM) | 2 (≈ 8.15 µM) | 1 (≈ 4.08 µM) | 3.9 (≈ 15.9 µM) | 3.9 (≈ 15.9 µM) | 2 (≈ 8.15 µM) | Activity (Staphylococcus aureus [37]): 10%; MIC (Staphylococcus aureus [18]): 2 µg/mL (≈ 8.15 µM); MIC (Staphylococcus aureus [19]): 2 µg/mL (≈ 8.15 µM); MIC (Staphylococcus aureus [20]): 3.9 µg/mL (≈ 15.9 µM); MIC (Staphylococcus aureus [21]): 1 µg/mL (≈ 4.08 µM); MIC (Staphylococcus aureus [23]): 2 µg/mL (≈ 8.15 µM); MIC (Staphylococcus aureus [24]): 1 µg/mL (≈ 4.08 µM); MIC (Staphylococcus aureus [25]): 3.9 µg/mL (≈ 15.9 µM); MIC (Staphylococcus aureus [26]): ≤ 0.25 µg/mL; MIC (Staphylococcus aureus [27]): 3.9 µg/mL (≈ 15.9 µM); MIC (Staphylococcus aureus [28]): 2 µg/mL (≈ 8.15 µM); MIC (Staphylococcus aureus [29]): 2 µg/mL (≈ 8.15 µM); MIC (Enterococcus faecalis [30]): > 125 µg/mL; MIC (Staphylococcus aureus [31]): 3.9 µg/mL (≈ 15.9 µM); MIC (Staphylococcus aureus [32]): 2 µg/mL (≈ 8.15 µM); MIC (Staphylococcus aureus [33]): 3.9 µg/mL (≈ 15.9 µM)
